From the EternaBench riboswitch data

Test system: MS2 coat protein
Assay: apparent Kd, MS2 coat protein; higher = weaker binding; RNA-MaP array; FMN 200 µM where present
Procedure, shortened: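 Stalled E. coli RNA polymerase transcribed each design on Illumina sequencing-chip clusters. The clusters were titrated with SNAP-549-labelled MS2 coat protein, starting at 0.7 or 1.5 nM and doubling up to 3 µM, first without ligand and then with constant ligand, in 100 mM Tris-HCl pH 7.5, 80 mM KCl, 4 mM MgCl2, BSA, DTT, yeast tRNA and Tween-20. Green signal was normalised to red-channel RNA signal and to the control-cluster median Fmax. The apparent Kd is the median of filtered binding-curve fits made for each cluster.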

[1] = designed as: OFF switch for flavin mononucleotide, no ligand
[2] = ligand present: flavin mononucleotide, designed as: OFF switch for flavin mononucleotide
[3] = designed as: ON switch for flavin mononucleotide, no ligand
[4] = ligand present: flavin mononucleotide, designed as: ON switch for flavin mononucleotide

Sequence | apparent Kd [1] [nM] | apparent Kd [2] [nM] | apparent Kd [3] [nM] | apparent Kd [4] [nM]
GUGUACAGAGGAUAUACAUAAGCAUGGAAACAUGCUACUUCACAUGAGGAUCACCCAUGUAGAAGGCUGUACAC | 14.5 | 15.4 |  | 
CUGACAGUGUAGCGCGUCUAGCCAGAGGAUAUCCACAUGAGGAUCACCCAUGUCAUGUCCUCGCGGGAGAAGGCUGGCUUGGCG | 204 | 54.3 |  | 
UGGUACUAGGGAGGAUAUGGGAAGAUACAUGAGGAUCACCCAUGUUUAGGAAUGCCGAGAGGCAACUAGAAGGCCCUAGUACCU |  |  | 832 | 46.1
UCAUUUAUUACAGGAUAUGUUAGUAUACAGUUGUUUGGUUAUUACAUAAUAACAGAAGGGUAGAACAUGAGGAUCACCCAUGUA |  |  | 244 | 113
GGGCGACAUGAGGAUCACCCAUGUAAGGAUAUACAACUGCCCACUAAAAUCUGGGCUGGUAGAAGGUGCAGAAA | 35.7 | 42.8 |  | 
CUGCUUCGCUAAGGAUAUCACAUUGUCGAUCUGCGUGCAGCCUCCUGACAUGAGGAUCACCCAUGUGAGAAGGUAGACGACGUG | 19.4 | 22.5 |  | 
CGCAUCUCCUCAAUUCCUUCACAUGAGGAUCACCCAUGUAGGGAGGAUAUGCAAGCCUAUUGGCGGCAGAAGGCCCUGCAAUGG | 72.9 | 67.4 |  | 
UACCUGAGGCAAAGCCUUAGGUAUACAUGAGGAUCACCCAUGUAGGAUAUGGUAGGCUUUGCUUACCAGAAGGACAUGUUAAUU | 19.8 | 63.8 |  | 
AACAGUAGAGGAUAUACAUGAGGAUCACCCAUGUGAUAUUUACGUGGCGUACCACGAAGUAGAAGGCUACUGGA | 30.7 | 265 |  | 
GCCAUCACAUGAGGAUAUGCUCGGGUUUCCCGAGCAGAAGGCAUGUCAUAAGACAUGAGGAUCACCCAUGUAGGUAAGAUGGCA |  |  | 292 | 13.6
AAAAAGUGAGGAUAUGCUUUUAUUUAUUAUUAUUAUUAUUUGCAGAAGGCACAUGAGGAUCACCCAUGUAAGAA | 31.7 | 24.9 |  | 
AAAUAAAAUAUAGGAUAUGGAAACAUGAGGAUCACCCAUGUAUGAUAAGAUAAAUAAUGAUAUAGCCAGAAGGAUACAAUAUAA |  |  | 31 | 38.3
CAGUACUGAGGAUAUACAUGAGGAUCACCCAUGUGCCUAAGGUAGGAUACUACCAUUAGUAGAAGGCAGUACUG | 13.8 | 29.6 |  | 
GCAAAGCCUGACAUGAGGAUCACCCAUGUUAGAUUGUUAUGUCAGGAUAUUGUCUAGACACUAGACAAGAAGGGAUGCUUUGCU |  |  | 366 | 34.2
UUAUACUGAGAGAAGGUUCAAACUACAUAUUGCAUACAUGAGGAUCACCCAUGUUGGUGAAUAAGAAAGGAUAUUUUACUGUAU | 39.2 | 27.9 |  | 
CCAGUGUUAGGAUAUGAUACUAAUGGAUAGCAUUCCGCAGUUUAGAAGGGACAUGAGGAUCACCCAUGUACGGG | 144 | 139 |  | 
GUCAGCUCGUGAGGAUAUACAACACUGCUUCGUCAGUGUAUUAAGAUCACAUGAGGAUCACCCAUGUAGAAGGCACGAGCUGAU | 12.2 | 211 |  | 
CUUAUGUGAGGAUAUGUACAGAAAAAACUGGGUGUAACUGUACAGAAGGCACAUGAGGAUCACCCAUGUGCCUU | 16.9 | 13.8 |  | 
GACUGCAUGUAAGGAUAUCGACUGGAAUACAGUCGAGAAGGUACAUGAGGAUCACCCAUGUAAUAAGAUCAAUAAUAAGCAGUC | 14.9 | 33.1 |  | 
AGGGCUGCUCAGGAUAUCCGUAAAAGCCGAGAAGGAGAAGGGAGCACAUGAGGAUCACCCAUGUGAUCCGAAAA | 21.6 | 44 |  | 
AUUCUGCUCGCAGGAUAUCAGGAAAUGUUGAUCUUCUGUAUCUCCUACAUGAGGAUCACCCAUGUUGAGAAGGGCGAUGGCAAU | 65.7 | 400 |  | 
GGCCCGUCUGUUAGGAUAUUGUCGAACUUUAGCGGCGAGAAGGAACAUGAGGAUCACCCAUGUCCCAACUGGGA | 25.5 | 196 |  | 
AAAUAAAGGACUAAGGAUAUAUCGCAUGACACAUGAGGAUCACCCAUGUGGUAACACAGAGGGUGAUAGAAGGUAGUCCACAAACA |  |  | 404 | 75.8
UUUCCGCGAGGAUAUGCGGGUUGUGCUUUUCAUUUCUUACAACAUGAGGAUCACCCAUGUAGAAGGUGCUUCUU | 174 | 156 |  | 
AAUUGUAGAACAAUCACUACCAGUCAGGAUAUACAUGAGGAUCACCCAUGUCGUGUCGACAGCAUGUAGAAGGGACGGUUAUAU | 51.6 | 115 |  | 
UAUAUAUAGUAAGGAUAUGUAUUUAAUUUAUAAACAGAAGGUACUGACAUGAGGAUCACCCAUGUUUUAGUGUGGGCAUGUAGA | 97.9 | 147 |  | 
UAUUUAAUCAUAGGAUAUAGUGUGAAAUUUGGACUAGAAGGAUGUAACAUGAGGAUCACCCAUGUGGUAAGUGGGACACAUUGA |  |  | 107 | 130
AGGCGAGUAGGAUAUGCGUUUUUACGGGAAAGCUGGAUGGUACAUGAGGAUCACCCAUGUAGAAGGGCUCUGAA | 23.4 | 21.8 |  | 

Sequence | apparent Kd [1] [nM] | apparent Kd [2] [nM] | apparent Kd [3] [nM] | apparent Kd [4] [nM]
UGGGAUGGCUAGAAGGCUCCGUAAACUACAGGGAGAGGAUAUGGCACAUGAGGAUCACCCAUGUGUACCUGUAGGUGAUCCACA | 19 | 90.8 |  | 
AUUGAUGUUGAGGAUAUGCUUUUAUUUAUAAUAGCAGAAGGCGAUACAUGAGGAUCACCCAUGUUCAUGGUAGU | 62.2 | 67 |  | 
CUAUUGUGAGGAUAUCAGUAGUAGAACAAUAGUACUACUACUGAGAAGGCACAUGAGGAUCACCCAUGUUCCUC | 61.1 | 406 |  | 
AGAUAGUGGUGAGGAUAUCAGAAUAGAAAGAAAUGAGAAGGCGCACAUGAGGAUCACCCAUGUGAGGUCUUGAGACUACAUGGU | 20 | 22.1 |  | 
UCCGGAGUAGGAUAUACGGUGUAAUGACACGGCGUCGAUCAACAUGAGGAUCACCCAUGUAGAAGGACUGCGUC | 14.4 | 15.9 |  | 
GUUAAGGUAGGAUAUACGAUAAGAUAGGGUAGAUAUAUAACACAUGAGGAUCACCCAUGUAGAAGGACCAAUUG | 38.3 | 105 |  | 
UUGGACGUCGUAGGAUAUGUAGGAUAUUCCUACAUGAGGAUCACCCAUGUUGACAUGGAAGAAGGACACAAGGACGAUGUCCAU |  |  | 664 | 15.8
UUGGAGUACGUAGGAUAUGUAGGAUAUUCCUACAUGAGGAUCACCCAUGUAAGCAUGGAAGAAGGACAGAAGGACGUGCUCCAU |  |  | 223 | 14.9
AAUAACAGAGGAUAUACUGUUUUAUGUGUUUAUUGUUUUGAACAUGAGGAUCACCCAUGUAGAAGGCUGAAUGA | 26.1 | 26.2 |  | 
CAUUAAUUAAUUAUAGUAUUUAUACAGGAUAUGUAACAUGAGGAUCACCCAUGUAUACAUGGGAAACAGAAGGGUAUUUAUAGA | 32 | 28.8 |  | 
AAAUUAAGAAGAGGAUAUUGACAUGAGGAUCACCCAUGUAUUUGGGAGUGUUUACUGAAUUCUUACGAGAAGGCUUACGAAAUU | 221 | 212 |  | 
AUCCGGCGUGUAGGAUAUGGAAAAGAAAAGGAUCCAGAAGGACAUGAGGAUCACCCAUGUACAUGUAAACAGUCAUCACCGGAA | 36.2 | 58.9 |  | 
AUAAGGUUCUUCAAGGUGCUACAUGAGGAUCACCCAUGUGAGAGAAGGGCCCGUGGACUUGGAGGGUAGGAUAUCUCCAUGCGU | 8.32 | 10.1 |  | 
AGGAGACAUGAGGAUCACCCAUGUGCACGGUGAAGAGGAUAUGUGCGUGGAGAGACACGGACAGAAGGCUUAAGAA |  |  | 65.3 | 33
AAUUAGGUCACAGGAUAUACAACAUCCAUUGCUGUAGAAGGGUGUCACAAUCAUAUCUGACAUGAGGAUCACCCAUGUUUCCAC |  |  | 85.8 | 33.3
UCUACAUAGAUUCAUCAAUACAGUAAGGAUAUGAGAUACAUGAGGAUCACCCAUGUGCAUGUGGAUUAGAAGGUACAAUUAACU | 16.8 | 14.9 |  | 
ACCUUACAUGAGGAUCACCCAUGUUAGGAUAUCUCGCCUGCGCAAUCACAGCGCAGGCAGAGAAGGGACGCGGG | 30.3 | 32.1 |  | 
GCGGCUAAUGCAGGAUAUCGGCACGUGUAGUGCCGAGAAGGGCACAUGAGGAUCACCCAUGUGAUCAAUCAAUGUUAAUGCCGC | 8.86 | 44.2 |  | 
CCCUCACAUGAGGAUCACCCAUGUCAGGAUAUCUAGUCAGACAGUGUAGCACUAAUGAAGAGAAGGGACGUAUG | 25.6 | 26.8 |  | 
UGUACAUUAUUAAGUAAUUAGGCGAAGGAUAUAUAACAUGAGGAUCACCCAUGUACUAAAUUGAAGUAGAAGGUUGAGCAUUUC |  |  | 16.2 | 13.7
GCCAUCGCAUGAGGAUAUGCUCGGGUUUCCCGAGCAGAAGGCAUGCCAUAAGACAUGAGGAUCACCCAUGUAGUUAAGAUGGCA |  |  | 5.36 | 5.4
GCUGUCGCAUGAGGAUAUGGUCAGCUUUGCUGACCAGAAGGCAUGUCAAUAGACAUGAGGAUCACCCAUGUAGUAAGGGCGGCU |  |  | 466 | 48.8
GUAUCUUACCGAGGAUAUUUACGAUUAGUGUAGACAUGAGGAUCACCCAUGUGGCCUUAGUCACGGGAGAAGGCGGUUUGAUAC |  |  | 233 | 59
GGUAGAAACAUUAACAUGAGGAUCACCCAUGUCAAAAGAAAUGAGGAUAUCGUCUACAAUGUAGAUGAGAAGGCAUGGUCUGCC |  |  | 8.45 | 6.84
AUUUUGUCAGGAUAUGACUAGUAGGACGAGAGUGCUACUACUUAGAAGGGACAUGAGGAUCACCCAUGUAUUCC | 16 | 17.4 |  | 
AGAAUAAACCAGAAGGCGUAGAUACAUGAGGAUCACCCAUGUAUACUUGCGAGGAUAUGGAUGAUUCAAGUGCGUUUCGUAGCA |  |  | 6.06 | 4.23
CAUGUCCUCACAGGAUAUGCUGGACUUUGUCCAGCAGAAGGGUGAUAACAUGAGGAUCACCCAUGUGGACAUGAUAUAUUUAAU |  |  | 111 | 568
